According to ChEMBL document CHEMBL1155247, “SAR and biological evaluation of SEN12333/WAY-317538: Novel alpha 7 nicotinic acetylcholine receptor agonist” (Bioorg Med Chem, 2009):
Activity calls are given as the source filed them. The calls are words filed in the database; no cut-off is given here.

Experiments:
[1] = target: T1, Neuronal acetylcholine receptor subunit alpha-7 (Rattus norvegicus, UniProt Q05941); experiment: Agonist activity at rat alpha7 nAChR expressed in rat GH4C1 cells assessed as calcium flux by FLIPR assay; type: functional, cell-based, GH4-C1
How it was run: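 GH4C1 cells stably expressing rat α7, 1 × 10^5 cells/well, cultured 24 h. Loaded 40 min at 37 °C with 4 µM Fluo-4-AM in HBSS-20 mM HEPES pH 7.4 with probenecid. FLIPR calcium flux read after first compound addition (1 min at 1 s, then every 30 s for 10 min). MAX–MIN signal normalized to positive control; EC50 by sigmoidal variable-slope fit.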

[2] = target: Histamine H3 receptor (Homo sapiens) (UniProt Q9Y5N1); experiment: Binding affinity to histamine H3 receptor expressed in HEK293 cells at 10 uM; type: cell-based
[3] = target: T1, Neuronal acetylcholine receptor subunit alpha-7; experiment: Displacement of [3H]epibatidine from rat alpha7 nAChR expressed in rat GH4C1 cells; type: cell-based, GH4-C1
How it was run: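 Membranes from GH4C1 cells expressing rat α7 were incubated with 5 nM [3H]-epibatidine in 50 mM HEPES pH 7.4 with KCl, NaCl and MgCl2, for 1 h at 23 °C. Nonspecific binding defined with 300 µM nicotine. Bound ligand separated by GF/B filtration with five washes in ice-cold buffer.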

[4] = target: Neuronal acetylcholine receptor subunit alpha-7 (Rattus norvegicus) (UniProt Q05941); experiment: (§1) Activity at rat alpha7 nAChR expressed in rat GH4C1 cells by patch clamp technique; type: cell-based; details: GH4-C1
How it was run: (§2)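 GH4C1 cells stably expressing rat α7 were pretreated with 0.5 mM Na-butyrate for 2 days. Whole-cell clamp at −60 mV; pipette contained K-gluconate, EGTA, ATP. Agonist or acetylcholine applied by fast perfusion in HBSS + 10 mM HEPES as 500 ms pulses at 10 s intervals, sampled at 1 kHz. Peak amplitude and charge measured; EC50 from concentration–response curves.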

[5] = target: T1, Neuronal acetylcholine receptor subunit alpha-7; experiment: as §1; type: cell-based, GH4-C1; how it was run: as §2
[6] = target: Acetylcholine receptor; alpha1/beta1/delta/gamma (Homo sapiens) (UniProt P02708+P07510+P11230+Q07001); experiment: Activity at alpha-1-beta-1-gamma-delta nAChR in human TE671 cells assessed as effect on membrane potential by FLIPR assay; type: cell-based; details: TE-671
How it was run: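 TE671 rhabdomyosarcoma cells, as endogenous muscle nAChR, were plated at 5 × 10^4 cells/well 24 h before assay. Loaded with membrane-potential dye in HBSS for 60 min at rt, then read on FLIPR with 10 s baseline before compound addition. First-addition signal taken as SUM of fluorescence, normalized to 1 µM epibatidine. EC50 from sigmoidal variable-slope fit.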

[7] = target: Neuronal acetylcholine receptor; alpha4/beta2 (Homo sapiens) (UniProt P17787+P43681); experiment: Inhibition of alpha4beta2 nAChR at 10 uM; type: protein-complex assay
hERG (KCNH2) = hERG (KCNH2) (Homo sapiens, UniProt Q12809); experiment: Inhibition of human ERG expressed in CHO cells at 1 uM; type: cell-based; details: CHO cells expressing human ERG
[8] = Cmax in Wistar rat at 10 mg/kg, ip; type: ADME, organism-based; parameters: dose 10 mg/kg, route intraperitoneal; details: in vivo
How it was run: (§3)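 Male Wistar rats, 6–8 weeks, 200–250 g, given a single 10 mg/kg ip dose at time 0. Plasma and brain were sampled at 0, 0.5, 1 and 3 h. Plasma was protein-precipitated with acetonitrile containing internal standard. Brain was homogenized and extracted with methanol. Analysis by LC–MS/MS; detection limits 1 ng/mL plasma and 10 ng/g brain.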

[9] = Half life in Wistar rat at 10 mg/kg, ip; type: ADME, organism-based; parameters: dose 10 mg/kg, route intraperitoneal; details: in vivo; how it was run: as §3
Rattus norvegicus [10] = experiment: AUC (last) in Wistar rat at 10 mg/kg, ip; type: ADME, organism-based, Plasma; parameters: time 0 - last, dose 10 mg/kg, route intraperitoneal; details: in vivo; how it was run: as §3
[11] = Ratio of drug level from brain to plasma in Wistar rat at 10 mg/kg, ip; type: ADME, organism-based; parameters: dose 10 mg/kg, route intraperitoneal; how it was run: as §3
[12] = Oral bioavailability in Wistar rat; type: ADME, organism-based; details: in vivo
Rattus norvegicus [13] = experiment: Inhibition of scopolamine-induced immediate working memory deficit in Wistar rat at 1 to 10 mg/kg, ip after 48 hrs by novel-object recognition test; type: functional, organism-based
[14] = target: T2, 5-hydroxytryptamine receptor 3A (Homo sapiens) (UniProt P46098); experiment: Activity at human 5HT3 receptor expressed in human HEK293 cells assessed as calcium flux by FLIPR assay
T2 sequence (whole entry): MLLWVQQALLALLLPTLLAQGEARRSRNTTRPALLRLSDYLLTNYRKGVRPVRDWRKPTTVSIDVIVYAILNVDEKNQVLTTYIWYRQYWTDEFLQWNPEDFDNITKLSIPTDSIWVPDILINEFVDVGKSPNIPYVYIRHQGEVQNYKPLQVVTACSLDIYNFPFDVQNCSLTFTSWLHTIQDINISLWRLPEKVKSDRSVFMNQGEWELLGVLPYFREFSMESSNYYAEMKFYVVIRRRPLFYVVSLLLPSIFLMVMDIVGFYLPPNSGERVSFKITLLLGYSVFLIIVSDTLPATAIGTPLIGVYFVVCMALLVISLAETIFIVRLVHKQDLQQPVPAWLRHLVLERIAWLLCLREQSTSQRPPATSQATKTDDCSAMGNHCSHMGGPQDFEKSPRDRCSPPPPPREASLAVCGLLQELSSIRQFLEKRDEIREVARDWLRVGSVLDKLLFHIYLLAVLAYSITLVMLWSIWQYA

Rattus norvegicus [15] = experiment: Inhibition of MK-801-induced immediate working memory deficit in Long Evans rat at 1 to 10 mg/kg, ip after 48 hrs by novel-object recognition test
Rattus norvegicus [16] = experiment: Cognitive enhancing effect in Wistar rat assessed as minimized spontaneous decay of episodic memory at 3 mg/kg, ip after 24 hrs by novel-object recognition test

T1 sequence (Q05941 whole entry): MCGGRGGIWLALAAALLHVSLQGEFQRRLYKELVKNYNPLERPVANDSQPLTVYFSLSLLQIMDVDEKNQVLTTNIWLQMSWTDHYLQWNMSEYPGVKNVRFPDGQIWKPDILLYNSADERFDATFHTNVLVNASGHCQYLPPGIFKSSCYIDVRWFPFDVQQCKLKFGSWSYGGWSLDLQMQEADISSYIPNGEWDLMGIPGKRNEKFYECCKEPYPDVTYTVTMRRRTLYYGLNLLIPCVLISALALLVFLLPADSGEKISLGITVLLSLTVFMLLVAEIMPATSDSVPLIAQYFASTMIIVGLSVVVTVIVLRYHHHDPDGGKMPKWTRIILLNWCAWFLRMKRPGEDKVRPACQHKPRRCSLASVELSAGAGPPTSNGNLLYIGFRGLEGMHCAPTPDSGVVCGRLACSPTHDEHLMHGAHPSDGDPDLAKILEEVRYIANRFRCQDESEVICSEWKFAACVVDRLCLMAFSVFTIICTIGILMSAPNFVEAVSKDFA
Chain of Neuronal acetylcholine receptor subunit alpha-7 (Rattus norvegicus) (Q05941 whole entry, the tested form may be a part): as the sequence (Q05941 whole entry) above
Chain of Histamine H3 receptor (Homo sapiens) (Q9Y5N1 whole entry): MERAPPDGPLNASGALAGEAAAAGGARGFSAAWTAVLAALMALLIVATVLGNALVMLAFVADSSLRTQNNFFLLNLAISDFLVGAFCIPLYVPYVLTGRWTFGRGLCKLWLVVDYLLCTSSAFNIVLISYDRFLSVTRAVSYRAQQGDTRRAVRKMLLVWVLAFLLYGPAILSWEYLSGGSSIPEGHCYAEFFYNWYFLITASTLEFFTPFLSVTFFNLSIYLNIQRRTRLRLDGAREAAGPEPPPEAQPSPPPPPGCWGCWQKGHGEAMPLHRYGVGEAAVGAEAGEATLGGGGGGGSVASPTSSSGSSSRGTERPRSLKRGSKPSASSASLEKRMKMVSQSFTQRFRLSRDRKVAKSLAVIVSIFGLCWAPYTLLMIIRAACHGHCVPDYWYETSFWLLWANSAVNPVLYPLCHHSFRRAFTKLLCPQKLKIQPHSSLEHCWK
Chain of hERG (KCNH2) (Q12809 whole entry): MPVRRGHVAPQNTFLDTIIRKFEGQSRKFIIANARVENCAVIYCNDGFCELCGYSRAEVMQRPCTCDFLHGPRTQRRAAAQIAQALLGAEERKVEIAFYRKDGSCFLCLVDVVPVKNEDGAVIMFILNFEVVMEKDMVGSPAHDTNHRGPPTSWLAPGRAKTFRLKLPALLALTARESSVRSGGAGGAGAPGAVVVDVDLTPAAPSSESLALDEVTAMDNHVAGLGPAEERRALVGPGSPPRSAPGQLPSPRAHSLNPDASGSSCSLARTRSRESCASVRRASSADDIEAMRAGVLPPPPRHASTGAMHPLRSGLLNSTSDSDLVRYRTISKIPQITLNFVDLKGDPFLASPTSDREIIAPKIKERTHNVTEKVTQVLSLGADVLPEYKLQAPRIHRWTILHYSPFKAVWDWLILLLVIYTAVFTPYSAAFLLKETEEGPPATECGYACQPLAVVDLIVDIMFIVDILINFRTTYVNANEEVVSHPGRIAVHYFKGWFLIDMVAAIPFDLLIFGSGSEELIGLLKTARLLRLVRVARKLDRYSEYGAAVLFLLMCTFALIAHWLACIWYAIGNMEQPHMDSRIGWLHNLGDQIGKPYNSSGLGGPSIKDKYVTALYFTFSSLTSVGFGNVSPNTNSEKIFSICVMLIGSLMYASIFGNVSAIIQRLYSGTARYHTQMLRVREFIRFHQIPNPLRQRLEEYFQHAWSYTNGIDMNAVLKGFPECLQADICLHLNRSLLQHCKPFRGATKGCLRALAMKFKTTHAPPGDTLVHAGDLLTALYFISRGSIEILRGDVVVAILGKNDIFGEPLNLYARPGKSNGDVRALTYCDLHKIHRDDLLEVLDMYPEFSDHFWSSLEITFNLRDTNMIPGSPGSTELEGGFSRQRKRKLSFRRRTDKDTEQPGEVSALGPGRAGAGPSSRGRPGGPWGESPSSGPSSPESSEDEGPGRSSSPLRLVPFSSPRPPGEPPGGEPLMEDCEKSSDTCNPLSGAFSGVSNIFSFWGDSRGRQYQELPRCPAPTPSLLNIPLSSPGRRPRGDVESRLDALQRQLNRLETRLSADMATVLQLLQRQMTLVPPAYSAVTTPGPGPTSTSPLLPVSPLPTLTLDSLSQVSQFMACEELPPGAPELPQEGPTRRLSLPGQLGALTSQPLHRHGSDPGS

| EC50 [1] [nM] | SMILES | further results |
| --- | --- | --- |
| 2840 | COc1ccc(N2CCN(CCCCNC(=O)c3ccc(-c4ccccn4)cc3)CC2)c(OC)c1 |  |
| 3110 | COc1ccc(N2CCN(CCCCNC(=O)c3ccc(-c4ccccc4Cl)cc3)CC2)c(OC)c1 |  |
| 530 | O=C(CCCCN1CCCCC1)Nc1ccc(-c2cccnc2)cc1 |  |
| 120 | CC(=O)Nc1cccc(-c2ccc(NC(=O)CCCCN3CCCCC3)cc2)c1 |  |
| 6030 | COc1ccc(N2CCN(CCCCNC(=O)c3ccc(-c4ccccc4F)cc3)CC2)c(OC)c1 |  |
| 5070 | O=C(CCCCN1CCCCC1)Nc1ccc2ncccc2c1 |  |
| 1350 | O=C(CCCCN1CCCCC1)Nc1ccc(Br)cc1 |  |
| 2470 | COc1ccccc1N1CCN(CCCCC(=O)Nc2ccc(-c3cccnc3)cc2)CC1 |  |
| 90 | NC(=O)c1cccc(-c2ccc(NC(=O)CCCCN3CCCCC3)cc2)c1 |  |
| 2910 | COc1ccc(N2CCN(CCCCNC(=O)c3ccc(-c4ccccc4OC)cc3)CC2)c(OC)c1 |  |
| 540 | O=C(CCCCN1CCCCCC1)Nc1ccc(-c2cccnc2)cc1 |  |
| 2070 | O=C(CCCCN1CCCCC1)Nc1cccc(Br)c1 |  |
| > 30000 | COc1ccc(N2CCN(CCCCNC(=O)c3ccc(-c4ccccc4)cc3)CC2)c(OC)c1 |  |
| 3560 | CN1CCN(CCCCC(=O)Nc2ccc(-c3cccnc3)cc2)CC1 |  |
| 240 | CC(C)Oc1ccccc1-c1ccc(NC(=O)CCCCN2CCCCC2)cc1 |  |
| 3270 | CN(CCCCC(=O)Nc1ccc(-c2cccnc2)cc1)CCc1ccccn1 |  |
| 5770 | COc1ccc(N2CCN(CCCCNC(=O)c3ccc(-c4ccccc4C)cc3)CC2)c(OC)c1 |  |
| 10900 | O=C(CCCCN1CCCCC1)Nc1ccc2c(c1)OCO2 |  |
| 990 | CC(=O)c1cccc(-c2ccc(NC(=O)CCCCN3CCCCC3)cc2)c1 |  |
| 2780 | CC(=O)N1CCN(CCCCC(=O)Nc2ccc(-c3cccnc3)cc2)CC1 |  |
| 160 | O=C(CCCCN1CCCCC1)Nc1ccc(-c2ccc(F)cc2F)cc1 |  |
| 2660 | CC(=O)N1CCCN(CCCCC(=O)Nc2ccc(-c3cccnc3)cc2)CC1 |  |

| SMILES | EC50 [1] [nM] | further results |
| --- | --- | --- |
| CCN(CC)C(=O)C1CCCN(CCCCC(=O)Nc2ccc(-c3cccnc3)cc2)C1 (stereo not drawn) | > 30000 |  |
| COc1ccc(N2CCN(CCCCNC(=O)c3ccc(Br)cc3)CC2)c(OC)c1 | > 30000 |  |
| Cl.O=C(CCCCN1CCOCC1)Nc1ccc(-c2cccnc2)cc1 | 1650 | Activity [2]: Active; Ki [3]: 260 nM; Emax [4]: 88%; EC50 [5]: 12000 nM; Activity [6]: inactive; inhibition [7]: 45%; inhibition at 1 µM (hERG (KCNH2)): 6%; Cmax [8]: 244 ng/mL; half-life [9]: 48 min; AUC (Rattus norvegicus [10]): 347 ng·h/mL; Kp [11]: 2.5; bioavailability [12]: 57%; inhibition (Rattus norvegicus [13]): Active; Selectivity ratio [14]: inactive; inhibition (Rattus norvegicus [15]): Active; Activity (Rattus norvegicus [16]): Active |
| COc1ccc(N2CCN(CCCCNC(=O)c3ccc([N+](=O)[O-])cc3)CC2)c(OC)c1 | > 30000 |  |
| Cc1cccc(NC(=O)CCCCN2CCCCC2)c1 | > 30000 |  |
